Experiment [1] concerns Mast cell. Nature of the experiment: Inhibition of compound-48/80 induced degranulation in Wistar rat peritoneal mast cells assessed as histamine release at 20 uM by spectrophotometry.
The test system of a further experiment is Mus musculus. The experiment is described as follows: Antiinflammatory activity in Laca mouse assessed as inhibition of arachidonic acid-induced ear oedema at 300 ug/ear. The class given is functional. The essentials: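 Male Laca mice (25-30 g), groups of five, sedated with sodium pentobarbitone 60 mg kg-1 i.p. Compound or indomethacin at 300 µg ear-1 and arachidonic acid at 1 mg ear-1, all in acetone. 5 mm punch biopsies taken from both ears and weighed; left-ear weight subtracted from right. Inhibition calculated against the AA-only group. Student's t-test; at least 5 animals.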

Experiment [2] concerns Mast cell. The experiment is described as follows: Inhibition of compound-48/80 induced degranulation in Wistar rat peritoneal mast cells assessed as histamine release at 20 uM by spectrophotometry. The class given is functional. An outline of the steps: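 Peritoneal cells recovered by lavage with 15 ml HEPES buffer at 37 °C from a female Wistar rat (250-300 g). Cells washed by centrifugation, >90% viable, about 1.4% mast cells. Stopped with iced buffer; released histamine measured by o-phthalaldehyde spectrophotometry. Mean of at least five experiments, SE given.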

Experiment [3] has as its system Mast cell. Nature of the experiment: Inhibition of concanavalin A-induced degranulation in Wistar rat peritoneal mast cells assessed as histamine release by spectrophotometry.
In experiment [4] the test system is Mast cell. Nature of the experiment: Inhibition of compound-48/80 induced degranulation in Wistar rat peritoneal mast cells assessed as histamine release by spectrophotometry.
Experiment [5] deals with Mast cell. The experiment is described as follows: Inhibition of A23187-induced degranulation in Wistar rat peritoneal mast cells assessed as histamine release by spectrophotometry.
For experiment [6], the system named is Mast cell. Nature of the experiment: Inhibition of compound-48/80 induced degranulation in Wistar rat peritoneal mast cells assessed as histamine release by spectrophotometry. In kind it is functional, cell-based. The essentials:
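Female Wistar rat (250-300 g) peritoneal lavage cells in HEPES buffer, unpurified, preincubated with compound across a dose range. Stopped with iced buffer; histamine release measured spectrophotometrically as o-phthalaldehyde complex. IC50 derived from dose-response curve fitting.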

SMILES strings stand for the structures. pIC50: −log10 of the molar value. Calls of active or inactive are those of the source. No cut-off for these calls is given here.

As for `O=C1CCC(N(Cc2ccc3ccccc3c2)C2CCCC2)c2ccccc21` (centres undefined), the inhibition at 20 µM in the experiment on Mast cell [1] stood at 77%.

As for `CCC(=O)NC1CCC(=O)c2ccccc21` (centres undefined), in the experiment with Mus musculus, the “inhibition (INH)” value amounted to 11%.

With `CN(C1CCCC1)C1CCC(=O)c2ccccc21` (centres undefined), in the experiment with Mast cell [1], the inhibition at 20 µM stood at 43%.

Consider `COc1cc(CN(C2CCCC2)C2CCC(=O)c3ccccc32)cc(OC)c1OC` (centres undefined), for which, in the experiment with Mast cell [2], the outcome was inactive.

Consider `O=C1CCC(N(Cc2ccc([N+](=O)[O-])cc2)C2CCCC2)c2ccccc21` (centres undefined), for which the inhibition at 20 µM with Mast cell [1] amounted to 65%.

For the compound `O=C(O)c1cc(=O)c2c(OCC(O)COc3cccc4oc(C(=O)O)cc(=O)c34)cccc2o1` [CROMOLYN SODIUM], the inhibition at 20 µM in the experiment with Mast cell [1] is 10%.

Take `N#Cc1ccc(CN(C2CCCC2)C2CCC(=O)c3ccccc32)cc1` (centres undefined): the inhibition at 20 µM in the experiment on Mast cell [1] came to 67%.

As to `O=C1CCC(N(Cc2ccccc2)C2CCCC2)c2ccccc21` (centres undefined), the values for the pIC50 in the experiment with Mast cell [3], in the experiment with Mast cell [4] and in the experiment with Mast cell [5] were 5.14, 5.62 and 6.55, respectively. In addition, in the experiment with Mast cell [1], the inhibition at 20 µM came to 99%.

For `CC(=O)c1ccccc1CN(C)Cc1ccccc1`, the outcome with Mast cell [6] and in the experiment with Mast cell [2] was inactive.

Consider `CN(Cc1ccccc1)C1CCC(=O)c2ccccc21` (centres undefined), for which the result with Mast cell [6] and in the experiment on Mast cell [2] was inactive.

On to `O=C1CCC(N(C(=O)Cc2ccccc2)C2CCCC2)c2ccccc21` (centres undefined), for which the “inhibition (INH)” value in the experiment on Mus musculus is on record as 53%.

As for `C=CCN(C1CCCC1)C1CCC(=O)c2ccccc21` (centres undefined), the outcome in the experiment with Mast cell [2] was inactive.

For the compound `COc1ccc2c(c1)c(CC(=O)O)c(C)n2C(=O)c1ccc(Cl)cc1` [INDOMETHACIN], the “inhibition (INH)” value in the experiment on Mus musculus came to 74%.

Take `CC(=O)N(C1CCCC1)C1CCC(=O)c2ccccc21` (centres undefined): in the experiment with Mus musculus, the “inhibition (INH)” value was 2%.

As a reminder, the inhibition is the change of the read-out against control, counted positive when it falls. As a reminder, the pIC50 is −log10 of the IC50, conventionally taken in molar units.

For the origin of these results see ChEMBL document CHEMBL1154480, “Synthesis and evaluation of 4-amino-3,4-dihydro-2H-naphthalen-1-one derivatives as mast cell stabilising and anti-inflammatory compounds” (Eur J Med Chem, 2008).
